Laboratory results published in ChEMBL document CHEMBL2331542, “Synthesis and in vitro antibacterial activity of quinolone/naphthyridone derivatives containing 3-alkoxyimino-4-(methyl)aminopiperidine scaffolds” (2013).
Converted amounts (≈) assume the structure as drawn.

The molecules below were run on Staphylococcus aureus (assay: Antibacterial activity against methicillin-sensitive Staphylococcus aureus isolate 12-6).
Format: functional
In short: (§1)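 MIC determined in vitro by a standard technique and defined as the lowest compound concentration giving complete inhibition of bacterial growth. The Gram-positive and Gram-negative panels were tested alongside gemifloxacin, levofloxacin and ciprofloxacin reference drugs.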

Compound | MIC [mg/L]
O=C1NC2CCN(c3nc4c(cc3F)c(=O)c(C(=O)O)cn4C3CC3)CC2O1 (stereo unspecified) | 1 (≈ 2.57 µM)

The molecules below were run on Escherichia coli (assay: Antibacterial activity against Escherichia coli isolate 12-1).
Format: functional
In short: as §1

Compound | MIC [mg/L]
O=C1NC2CCN(c3nc4c(cc3F)c(=O)c(C(=O)O)cn4C3CC3)CC2O1 (stereo unspecified) | 16 (≈ 41.2 µM)

What follows are molecules tested on Streptococcus pneumoniae (assay: Antibacterial activity against Streptococcus pneumoniae isolate 12-5).
Format: functional
In short: as §1

Compound | MIC [mg/L]
O=C1NC2CCN(c3nc4c(cc3F)c(=O)c(C(=O)O)cn4C3CC3)CC2O1 (stereo unspecified) | 0.5 (≈ 1.29 µM)

What follows are molecules tested on Escherichia coli (assay: Antibacterial activity against Escherichia coli isolate 12-4).
Format: functional
In short: as §1

Compound | MIC [mg/L]
O=C1NC2CCN(c3nc4c(cc3F)c(=O)c(C(=O)O)cn4C3CC3)CC2O1 (stereo unspecified) | > 128

The molecules below were run on Klebsiella pneumoniae (assay: Antibacterial activity against extended-spectrum beta-lactamase-producing Klebsiella pneumoniae isolate 12-2).
Format: functional
In short: as §1

Compound | MIC [mg/L]
O=C1NC2CCN(c3nc4c(cc3F)c(=O)c(C(=O)O)cn4C3CC3)CC2O1 (stereo unspecified) | > 128

The molecules below were run on Staphylococcus epidermidis (assay: Antibacterial activity against methicillin-sensitive Staphylococcus epidermidis isolate 12-2).
Format: functional
In short: as §1

Compound | MIC [mg/L]
O=C1NC2CCN(c3nc4c(cc3F)c(=O)c(C(=O)O)cn4C3CC3)CC2O1 (stereo unspecified) | 2 (≈ 5.15 µM)

The molecules below were run on Staphylococcus aureus (assay: Antibacterial activity against methicillin-resistant Staphylococcus aureus isolate 12-3).
Format: functional
In short: (§2)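 MIC determined in vitro by standard techniques, defined as the lowest compound concentration giving complete inhibition of bacterial growth. Gemifloxacin, levofloxacin and ciprofloxacin were tested alongside as reference drugs.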

Compound | MIC [mg/L]
O=C1NC2CCN(c3nc4c(cc3F)c(=O)c(C(=O)O)cn4C3CC3)CC2O1 (stereo unspecified) | 2 (≈ 5.15 µM)

What follows are molecules tested on Staphylococcus aureus (assay: Antibacterial activity against methicillin-sensitive Staphylococcus aureus isolate 12-7).
Format: functional
In short: as §1

Compound | MIC [mg/L]
O=C1NC2CCN(c3nc4c(cc3F)c(=O)c(C(=O)O)cn4C3CC3)CC2O1 (stereo unspecified) | 128 (≈ 330 µM)

What follows are molecules tested on Klebsiella pneumoniae (assay: Antibacterial activity against extended-spectrum beta-lactamase-producing Klebsiella pneumoniae isolate 12-4).
Format: functional
In short: as §1

Compound | MIC [mg/L]
O=C1NC2CCN(c3nc4c(cc3F)c(=O)c(C(=O)O)cn4C3CC3)CC2O1 (stereo unspecified) | 128 (≈ 330 µM)

Each molecule was assayed on Streptococcus pneumoniae (assay: Antibacterial activity against Streptococcus pneumoniae isolate 12-2).
Format: functional
In short: as §1

Compound | MIC [mg/L]
O=C1NC2CCN(c3nc4c(cc3F)c(=O)c(C(=O)O)cn4C3CC3)CC2O1 (stereo unspecified) | 2 (≈ 5.15 µM)

These molecules were tested on Staphylococcus aureus (assay: Antibacterial activity against methicillin-resistant Staphylococcus aureus isolate 12-15).
Format: functional
In short: as §2

Compound | MIC [mg/L]
O=C1NC2CCN(c3nc4c(cc3F)c(=O)c(C(=O)O)cn4C3CC3)CC2O1 (stereo unspecified) | 2 (≈ 5.15 µM)

These molecules were tested on Staphylococcus epidermidis (assay: Antibacterial activity against methicillin-sensitive Staphylococcus epidermidis isolate 12-3).
Format: functional
In short: as §1

Compound | MIC [mg/L]
O=C1NC2CCN(c3nc4c(cc3F)c(=O)c(C(=O)O)cn4C3CC3)CC2O1 (stereo unspecified) | 1 (≈ 2.57 µM)

Each molecule was assayed on Staphylococcus aureus (assay: Antibacterial activity against methicillin-resistant Staphylococcus aureus isolate 12-13).
Format: functional
In short: as §2

Compound | MIC [mg/L]
O=C1NC2CCN(c3nc4c(cc3F)c(=O)c(C(=O)O)cn4C3CC3)CC2O1 (stereo unspecified) | 2 (≈ 5.15 µM)

These molecules were tested on Klebsiella pneumoniae (assay: Antibacterial activity against extended-spectrum beta-lactamase-producing Klebsiella pneumoniae isolate 12-1).
Format: functional
In short: as §1

Compound | MIC [mg/L]
O=C1NC2CCN(c3nc4c(cc3F)c(=O)c(C(=O)O)cn4C3CC3)CC2O1 (stereo unspecified) | 128 (≈ 330 µM)

The molecules below were run on Staphylococcus epidermidis (assay: Antibacterial activity against methicillin-sensitive Staphylococcus epidermidis isolate 12-1).
Format: functional
In short: as §1

Compound | MIC [mg/L]
O=C1NC2CCN(c3nc4c(cc3F)c(=O)c(C(=O)O)cn4C3CC3)CC2O1 (stereo unspecified) | 1 (≈ 2.57 µM)

What follows are molecules tested on Staphylococcus aureus (assay: Antibacterial activity against methicillin-sensitive Staphylococcus aureus isolate 12-10).
Format: functional
In short: as §1

Compound | MIC [mg/L]
O=C1NC2CCN(c3nc4c(cc3F)c(=O)c(C(=O)O)cn4C3CC3)CC2O1 (stereo unspecified) | 0.5 (≈ 1.29 µM)

Each molecule was assayed on Escherichia coli (assay: Antibacterial activity against extended-spectrum beta-lactamase-producing Escherichia coli isolate 12-1).
Format: functional
In short: as §1

Compound | MIC [mg/L]
O=C1NC2CCN(c3nc4c(cc3F)c(=O)c(C(=O)O)cn4C3CC3)CC2O1 (stereo unspecified) | > 128

The molecules below were run on Escherichia coli (assay: Antibacterial activity against Escherichia coli ATCC 25922).
Format: functional
In short: as §1

Compound | MIC [mg/L]
O=C1NC2CCN(c3nc4c(cc3F)c(=O)c(C(=O)O)cn4C3CC3)CC2O1 (stereo unspecified) | 1 (≈ 2.57 µM)

Each molecule was assayed on Staphylococcus epidermidis (assay: Antibacterial activity against methicillin-resistant Staphylococcus epidermidis isolate 12-33).
Format: functional
In short: as §2

Compound | MIC [mg/L]
O=C1NC2CCN(c3nc4c(cc3F)c(=O)c(C(=O)O)cn4C3CC3)CC2O1 (stereo unspecified) | 1 (≈ 2.57 µM)

These molecules were tested on Escherichia coli (assay: Antibacterial activity against extended-spectrum beta-lactamase-producing Escherichia coli isolate 12-2).
Format: functional
In short: as §1

Compound | MIC [mg/L]
O=C1NC2CCN(c3nc4c(cc3F)c(=O)c(C(=O)O)cn4C3CC3)CC2O1 (stereo unspecified) | > 128

The molecules below were run on Escherichia coli (assay: Antibacterial activity against extended-spectrum beta-lactamase-producing Escherichia coli isolate 12-4).
Format: functional
In short: as §1

Compound | MIC [mg/L]
O=C1NC2CCN(c3nc4c(cc3F)c(=O)c(C(=O)O)cn4C3CC3)CC2O1 (stereo unspecified) | 64 (≈ 165 µM)

The molecules below were run on Pseudomonas aeruginosa (assay: Antibacterial activity against Pseudomonas aeruginosa isolate 12-2).
Format: functional
In short: as §1

Compound | MIC [mg/L]
O=C1NC2CCN(c3nc4c(cc3F)c(=O)c(C(=O)O)cn4C3CC3)CC2O1 (stereo unspecified) | 16 (≈ 41.2 µM)

Each molecule was assayed on Klebsiella pneumoniae (assay: Antibacterial activity against Klebsiella pneumoniae isolate 12-1).
Format: functional
In short: as §1

Compound | MIC [mg/L]
O=C1NC2CCN(c3nc4c(cc3F)c(=O)c(C(=O)O)cn4C3CC3)CC2O1 (stereo unspecified) | 2 (≈ 5.15 µM)

These molecules were tested on Klebsiella pneumoniae (assay: Antibacterial activity against Klebsiella pneumoniae isolate 12-2).
Format: functional
In short: as §1

Compound | MIC [mg/L]
O=C1NC2CCN(c3nc4c(cc3F)c(=O)c(C(=O)O)cn4C3CC3)CC2O1 (stereo unspecified) | 2 (≈ 5.15 µM)

These molecules were tested on Klebsiella pneumoniae (assay: Antibacterial activity against Klebsiella pneumoniae isolate 12-4).
Format: functional
In short: as §1

Compound | MIC [mg/L]
O=C1NC2CCN(c3nc4c(cc3F)c(=O)c(C(=O)O)cn4C3CC3)CC2O1 (stereo unspecified) | 32 (≈ 82.4 µM)

These molecules were tested on Staphylococcus epidermidis (assay: Antibacterial activity against methicillin-resistant Staphylococcus epidermidis isolate 12-35).
Format: functional
In short: as §2

Compound | MIC [mg/L]
O=C1NC2CCN(c3nc4c(cc3F)c(=O)c(C(=O)O)cn4C3CC3)CC2O1 (stereo unspecified) | 0.5 (≈ 1.29 µM)

The molecules below were run on Pseudomonas aeruginosa (assay: Antibacterial activity against Pseudomonas aeruginosa isolate 12-1).
Format: functional
In short: as §1

Compound | MIC [mg/L]
O=C1NC2CCN(c3nc4c(cc3F)c(=O)c(C(=O)O)cn4C3CC3)CC2O1 (stereo unspecified) | 16 (≈ 41.2 µM)

The molecules below were run on Staphylococcus epidermidis (assay: Antibacterial activity against methicillin-resistant Staphylococcus epidermidis isolate 12-5).
Format: functional
In short: as §2

Compound | MIC [mg/L]
O=C1NC2CCN(c3nc4c(cc3F)c(=O)c(C(=O)O)cn4C3CC3)CC2O1 (stereo unspecified) | 0.5 (≈ 1.29 µM)

What follows are molecules tested on Escherichia coli (assay: Antibacterial activity against Escherichia coli isolate 12-5).
Format: functional
In short: as §1

Compound | MIC [mg/L]
O=C1NC2CCN(c3nc4c(cc3F)c(=O)c(C(=O)O)cn4C3CC3)CC2O1 (stereo unspecified) | > 128

These molecules were tested on Pseudomonas aeruginosa (assay: Antibacterial activity against Pseudomonas aeruginosa ATCC 27853).
Format: functional
In short: as §1

Compound | MIC [mg/L]
O=C1NC2CCN(c3nc4c(cc3F)c(=O)c(C(=O)O)cn4C3CC3)CC2O1 (stereo unspecified) | 8 (≈ 20.6 µM)

These molecules were tested on Staphylococcus aureus (assay: Antibacterial activity against Staphylococcus aureus […]).
Format: functional
In short: as §1

Compound | MIC [mg/L]
O=C1NC2CCN(c3nc4c(cc3F)c(=O)c(C(=O)O)cn4C3CC3)CC2O1 (stereo unspecified) | 1 (≈ 2.57 µM)
